Data reported in ChEMBL document CHEMBL3632612, “Discovery of WQ-3810: Design, synthesis, and evaluation of 7-(3-alkylaminoazetidin-1-yl)fluoro-quinolones as orally active antibacterial agents” (Eur J Med Chem, 2015).
≈ marks a conversion by molar mass, not a printed value.

Tests used:
Klebsiella pneumoniae [1] = assay: Antibacterial activity against Klebsiella pneumoniae KC-1 assessed as growth inhibition at 128 to 0.002 mg/L incubated for 18 hrs at 37 degC by agar dilution method; type: functional; conditions: KC-1, 18 h
How it was run: (§1)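 Agar dilution on Mueller Hinton agar per Japanese Society of Chemotherapy standard method; about 10⁴ cfu inoculated onto plates holding two-fold dilution series; incubation 37°C, 18 h; MIC read as growth endpoint.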

Klebsiella pneumoniae [2] = assay: Antibacterial activity against Klebsiella pneumoniae DT-S assessed as growth inhibition at 128 to 0.002 mg/L incubated for 18 hrs at 37 degC by agar dilution method; type: functional; how it was run: as §1
Salmonella typhimurium = assay: Antibacterial activity against Salmonella typhimurium IFO13245 assessed as growth inhibition at 128 to 0.002 mg/L incubated for 18 hrs at 37 degC by agar dilution method; type: functional, Salmonella enterica subsp. enterica serovar Typhimurium; conditions: Salmonella enterica, IFO13245, 18 h; how it was run: as §1
Enterobacter cloacae = assay: Antibacterial activity against Enterobacter cloacae IFO13535 assessed as growth inhibition at 128 to 0.002 mg/L incubated for 18 hrs at 37 degC by agar dilution method; type: functional; conditions: IFO13535, 18 h; how it was run: as §1
Proteus vulgaris = assay: Antibacterial activity against Proteus vulgaris IFO3167 assessed as growth inhibition at 128 to 0.002 mg/L incubated for 18 hrs at 37 degC by agar dilution method; type: functional; conditions: IFO3167, 18 h; how it was run: as §1
Proteus mirabilis = assay: Antibacterial activity against Proteus mirabilis IFO3849 assessed as growth inhibition at 128 to 0.002 mg/L incubated for 18 hrs at 37 degC by agar dilution method; type: functional; conditions: IFO3849, 18 h; how it was run: as §1
Serratia marcescens [3] = assay: Antibacterial activity against Serratia marcescens IFO3736 assessed as growth inhibition at 128 to 0.002 mg/L incubated for 18 hrs at 37 degC by agar dilution method; type: functional; conditions: IFO3736, 18 h; how it was run: as §1
Serratia marcescens [4] = assay: Antibacterial activity against Serratia marcescens T-55 assessed as growth inhibition at 128 to 0.002 mg/L incubated for 18 hrs at 37 degC by agar dilution method; type: functional; conditions: T-55, 18 h; how it was run: as §1
Morganella morganii = assay: Antibacterial activity against Morganella morganii W1026 assessed as growth inhibition at 128 to 0.002 mg/L incubated for 18 hrs at 37 degC by agar dilution method; type: functional; conditions: W1026, 18 h; how it was run: as §1
Providencia rettgeri = assay: Antibacterial activity against Providencia rettgeri W1008 assessed as growth inhibition at 128 to 0.002 mg/L incubated for 18 hrs at 37 degC by agar dilution method; type: functional; conditions: W1008, 18 h; how it was run: as §1
Pseudomonas aeruginosa [5] = assay: Antibacterial activity against Pseudomonas aeruginosa IFO3445 assessed as growth inhibition at 128 to 0.002 mg/L incubated for 18 hrs at 37 degC by agar dilution method; type: functional; conditions: IFO3445, 18 h; how it was run: as §1
Pseudomonas aeruginosa [6] = assay: Antibacterial activity against Pseudomonas aeruginosa E-2 assessed as growth inhibition at 128 to 0.002 mg/L incubated for 18 hrs at 37 degC by agar dilution method; type: functional; conditions: E-2, 18 h; how it was run: as §1
Pseudomonas aeruginosa [7] = assay: Antibacterial activity against Pseudomonas aeruginosa 15846 assessed as growth inhibition at 128 to 0.002 mg/L incubated for 18 hrs at 37 degC by agar dilution method; type: functional; conditions: Pseudomonas aeruginosa, 15846, 18 h; how it was run: as §1
[8] = tested on: Acinetobacter calcoaceticus; assay: Antibacterial activity against Acinetobacter calcoaceticus Ac-54 assessed as growth inhibition at 128 to 0.002 mg/L incubated for 18 hrs at 37 degC by agar dilution method; type: functional; conditions: Ac-54, 18 h; how it was run: as §1
[9] = Drug excretion in Sprague-Dawley rat urine at 10 mg/kg, po after 24 hrs by HPLC; type: ADME, organism-based; conditions: read-out: Drug excretion
How it was run: (§2)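 Six-week male Sprague-Dawley rats, fasted overnight; oral dose suspended in 0.5% methylcellulose, iv dose dissolved in 0.04 N NaOH. Urine from intact rats in metabolic cages, bile from bile duct-cannulated rats, 0–24 h. Bile alkaline-hydrolysed (1 N NaOH, 37°C, 1 h) to convert glucuronides; HPLC with UV 290 nm and internal standard; % of dose; mean ± S.D., three rats.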

[10] = Drug excretion in Sprague-Dawley rat bile assessed as unmetabolized form at 10 mg/kg, po after 24 hrs by HPLC; type: ADME, organism-based; conditions: read-out: Drug excretion; how it was run: as §2
[11] = Drug excretion in Sprague-Dawley rat urine at 5 mg/kg, iv after 24 hrs by HPLC; type: ADME, organism-based; conditions: read-out: Drug excretion; how it was run: as §2
[12] = Drug excretion in Sprague-Dawley rat bile assessed as unmetabolized form at 5 mg/kg, iv after 24 hrs by HPLC; type: ADME, organism-based; conditions: read-out: Drug excretion; how it was run: as §2
[13] = Oral drug absorption in Sprague-Dawley rat at 10 mg/kg, po after 24 hrs by HPLC; type: ADME, organism-based; conditions: in vivo
How it was run: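 Absorption rate computed as total urinary plus biliary excretion (% of dose, summed means) after oral dosing divided by total after iv dosing; excretion measured in fasted male Sprague-Dawley rats by HPLC over 24 h, bile glucuronides alkaline-hydrolysed.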

[14] = Solubility of the compound in JP2 solution at pH 6.8 after 24 hrs at 25 degC by HPLC; type: physicochemical
How it was run: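 Excess solid shaken in JP2 (50 mM potassium dihydrogenphosphate, pH 6.8) at 25°C for 24 h to equilibrium, filtered 0.45 µm; filtrate concentration by reversed-phase UPLC, UV 290 nm; mean ± S.D., n=3.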

[15] = Passive permeability of the compound after 5 hrs at 25 degC by PAMPA assay; type: physicochemical; conditions: read-out: Peff
How it was run: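 PAMPA: 10 µM compound in PBS with 5% MeOH in donor, PBS acceptor; 25°C, 5 h; both sides quantified by HPLC; Peff derived from donor/acceptor concentrations, volumes, 0.3 cm² filter area and 18,000 s; mean ± S.D., n=3.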

[16] = Drug excretion in Sprague-Dawley rat at 10 mg/kg, po after 24 hrs by HPLC; type: ADME, organism-based; conditions: in vivo, read-out: Drug excretion; how it was run: as §2
[17] = Drug excretion in Sprague-Dawley rat assessed as unmetabolized form at 5 mg/kg, iv after 24 hrs by HPLC; type: ADME, organism-based; conditions: in vivo, read-out: Drug excretion; how it was run: as §2
DNA gyrase = DNA gyrase (Escherichia coli, UniProt P0AES4+P0AES6); assay: Inhibition of Escherichia coli DNA gyrase preincubated for 5 mins at 37 degC before addition of relaxed pBR322 as substrate by supercoiling assay; type: protein-complex assay
Escherichia coli [18] = assay: Antibacterial activity against Escherichia coli NIHJ assessed as growth inhibition at 128 to 0.002 mg/L incubated for 18 hrs at 37 degC by agar dilution method; type: functional; how it was run: as §1
Escherichia coli [19] = assay: Antibacterial activity against Escherichia coli KC-14 assessed as growth inhibition at 128 to 0.002 mg/L incubated for 18 hrs at 37 degC by agar dilution method; type: functional; conditions: KC-14, 18 h; how it was run: as §1
Escherichia coli [20] = assay: Antibacterial activity against Escherichia coli 177 assessed as growth inhibition at 128 to 0.002 mg/L incubated for 18 hrs at 37 degC by agar dilution method; type: functional; conditions: Escherichia coli, 177, 18 h; how it was run: as §1
Citrobacter freundii = assay: Antibacterial activity against Citrobacter freundii IFO1268 assessed as growth inhibition at 128 to 0.002 mg/L incubated for 18 hrs at 37 degC by agar dilution method; type: functional; conditions: IFO1268, 18 h; how it was run: as §1

| Compound | MIC (Klebsiella pneumoniae [1]) | MIC (Klebsiella pneumoniae [2]) | MIC (Salmonella typhimurium) | MIC (Enterobacter cloacae) | MIC (Proteus vulgaris) | MIC (Proteus mirabilis) | MIC (Serratia marcescens [3]) | MIC (Serratia marcescens [4]) | MIC (Morganella morganii) | MIC (Providencia rettgeri) | MIC (Pseudomonas aeruginosa [5]) | MIC (Pseudomonas aeruginosa [6]) | MIC (Pseudomonas aeruginosa [7]) | MIC [8] | dose excreted at 24 h [9] | dose excreted at 24 h [10] | dose excreted at 24 h [11] | dose excreted at 24 h [12] | Fa at 24 h [13] | solubility at 24 h [14] | also measured |
| --- | --- | --- | --- | --- | --- | --- | --- | --- | --- | --- | --- | --- | --- | --- | --- | --- | --- | --- | --- | --- | --- |
| Cc1c(N2CC(N)C2)c(F)cc2c(=O)c(C(=O)O)cn(-c3nc(N)c(F)cc3F)c12 | 0.061 µg/mL (≈ 0.145 µM) | 0.061 µg/mL (≈ 0.145 µM) | 0.061 µg/mL (≈ 0.145 µM) | 0.061 µg/mL (≈ 0.145 µM) | 0.061 µg/mL (≈ 0.145 µM) | 0.061 µg/mL (≈ 0.145 µM) | 0.061 µg/mL (≈ 0.145 µM) | 0.061 µg/mL (≈ 0.145 µM) | 0.061 µg/mL (≈ 0.145 µM) | 0.061 µg/mL (≈ 0.145 µM) | 0.061 µg/mL (≈ 0.145 µM) | 0.061 µg/mL (≈ 0.145 µM) | 0.061 µg/mL (≈ 0.145 µM) | 0.061 µg/mL (≈ 0.145 µM) | 4% | 4.2% | 44% | 41% | 9.6% | 27 µg/mL (≈ 64.4 µM) | Papp at 5 h [15]: 0.12 ×10⁻⁶ cm/s; dose excreted at 24 h [16]: 8.2%; dose excreted at 24 h [17]: 85%; IC50 (DNA gyrase): 286 nM; MIC (Escherichia coli [18]): 4 ng/mL (≈ 0.00954 µM); MIC (Escherichia coli [19]): 4 ng/mL (≈ 0.00954 µM); MIC (Escherichia coli [20]): 4 ng/mL (≈ 0.00954 µM); MIC (Citrobacter freundii): 0.061 µg/mL (≈ 0.145 µM) |
| CNC1CN(c2c(F)cc3c(=O)c(C(=O)O)cn(-c4nc(N)c(F)cc4F)c3c2C)C1 | 0.077 µg/mL (≈ 0.178 µM) | 0.077 µg/mL (≈ 0.178 µM) | 0.077 µg/mL (≈ 0.178 µM) | 0.077 µg/mL (≈ 0.178 µM) | 0.077 µg/mL (≈ 0.178 µM) | 0.077 µg/mL (≈ 0.178 µM) | 0.077 µg/mL (≈ 0.178 µM) | 0.077 µg/mL (≈ 0.178 µM) | 0.077 µg/mL (≈ 0.178 µM) | 0.077 µg/mL (≈ 0.178 µM) | 0.077 µg/mL (≈ 0.178 µM) | 0.077 µg/mL (≈ 0.178 µM) | 0.077 µg/mL (≈ 0.178 µM) | 0.077 µg/mL (≈ 0.178 µM) | 13% | 16% | 49% | 41% | 31% | 3.1 µg/mL (≈ 7.15 µM) | Papp at 5 h [15]: 0.19 ×10⁻⁶ cm/s; dose excreted at 24 h [16]: 28%; dose excreted at 24 h [17]: 90%; IC50 (DNA gyrase): 554 nM; MIC (Escherichia coli [18]): 6 ng/mL (≈ 0.0138 µM); MIC (Escherichia coli [19]): 6 ng/mL (≈ 0.0138 µM); MIC (Escherichia coli [20]): 6 ng/mL (≈ 0.0138 µM); MIC (Citrobacter freundii): 0.077 µg/mL (≈ 0.178 µM) |
| CCNC1CN(c2c(F)cc3c(=O)c(C(=O)O)cn(-c4nc(N)c(F)cc4F)c3c2C)C1 | 0.12 µg/mL (≈ 0.268 µM) | 0.12 µg/mL (≈ 0.268 µM) | 0.12 µg/mL (≈ 0.268 µM) | 0.12 µg/mL (≈ 0.268 µM) | 0.12 µg/mL (≈ 0.268 µM) | 0.12 µg/mL (≈ 0.268 µM) | 0.12 µg/mL (≈ 0.268 µM) | 0.12 µg/mL (≈ 0.268 µM) | 0.12 µg/mL (≈ 0.268 µM) | 0.12 µg/mL (≈ 0.268 µM) | 0.12 µg/mL (≈ 0.268 µM) | 0.12 µg/mL (≈ 0.268 µM) | 0.12 µg/mL (≈ 0.268 µM) | 0.12 µg/mL (≈ 0.268 µM) | 20% | 49% | 41% | 51% | 76% | 45 µg/mL (≈ 101 µM) | Papp at 5 h [15]: 0.29 ×10⁻⁶ cm/s; dose excreted at 24 h [16]: 69%; dose excreted at 24 h [17]: 91%; IC50 (DNA gyrase): 174 nM; MIC (Escherichia coli [18]): 6 ng/mL (≈ 0.0134 µM); MIC (Escherichia coli [19]): 6 ng/mL (≈ 0.0134 µM); MIC (Escherichia coli [20]): 6 ng/mL (≈ 0.0134 µM); MIC (Citrobacter freundii): 0.12 µg/mL (≈ 0.268 µM) |
